The source of these data is ChEMBL document CHEMBL1142632, “A new bioactive sesterterpene and antiplasmodial alkaloids from the marine sponge hyrtios cf. erecta” (J Nat Prod, 2000).

The test system of one data set is Priestia megaterium. Description: Antibacterial activity against Bacillus megaterium at 50 ug by agar diffusion assay. It counts as functional. The conditions noted are these: read-out: IZ. The method in brief:
(§1)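 Agar diffusion: crude extracts and pure compounds applied at 50 µg per disk; growth inhibition read as zone diameter (mm).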
Background: Agar diffusion results depend on both activity and mobility in agar.

Data set [1] has as its target Tyrosine-protein kinase Lck (Homo sapiens) (UniProt P06239). Put plainly: Inhibition of p56 LCK activity at 0.6 mM. The arrangement: scale not given: the % may be the effect or the level left. An outline of the steps: (§2)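 Nonradioactive ELISA-based tyrosine kinase assay. Samples in DMSO/H2O (1:1) were incubated with 1 U p56lck, 1 µM tyrosine kinase substrate II, 1 mM ATP and 10 mM MgCl2 at 30 °C for 60 to 80 min. Buffers: 20% dilution buffer (HEPES, pH 7.0) and 20% assay buffer (Tris, pH 7.5, with Na3VO4). Absorbance read at 415 nm as residual activity.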

For data set [2] the target is unchanged. Put plainly: Inhibition of p56 LCK activity at 0.3 mM. The arrangement: scale not given: the % may be the effect or the level left. The method in brief: as §2
The next data set relates to Escherichia coli. Put plainly: Antibacterial activity against Escherichia coli at 50 ug by agar diffusion assay. It counts as functional. The conditions noted are these: read-out: IZ. An outline of the steps: as §1
Data set [3] has as its system Plasmodium falciparum. Description: Antiplasmodial activity against chloroquine-sensitive Plasmodium falciparum NF54. It counts as functional, organism-based. An outline of the steps:
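In vitro assay against P. falciparum strain NF54, of unknown origin and susceptible to standard antimalarials. Chloroquine and artemisinin were run as positive controls.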

A short description of data set [4]: Cytotoxicity against rat L6 cells. The conditions noted are these: read-out: MIC. It counts as cell-based.
The subject of data set [5] is Plasmodium falciparum. Put plainly: Antiplasmodial activity against chloroquine, pyrimethamine-resistant Plasmodium falciparum K1. It counts as functional, organism-based. The method in brief: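 In vitro assay against P. falciparum strain K1, a Thailand isolate resistant to chloroquine and pyrimethamine. Chloroquine and artemisinin were run as positive controls.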

Data set [6] is described as follows: Cytotoxicity against mouse peritoneal macrophages. It counts as cell-based, Macrophage. The conditions noted are these: read-out: MIC.
Data set [7] has as its target Tyrosine-protein kinase Lck (Homo sapiens) (UniProt P06239). Description: Inhibition of p56 LCK activity at 0.5 mM. Details: scale not given: the % may be the effect or the level left. The method in brief: as §2
The test system of the next data set is Microbotryum violaceum. Put plainly: Antifungal activity against Ustilago violacea at 50 ug by agar diffusion assay. It counts as functional. The conditions noted are these: read-out: IZ. An outline of the steps:
as §1

In data set [8] the target is Tyrosine-protein kinase Lck (Homo sapiens) (UniProt P06239). Put plainly: Inhibition of p56 LCK activity at 0.7 mM. Details: scale not given: the % may be the effect or the level left. The method in brief:
as §2

For data set [9], the system named is Trypanosoma brucei rhodesiense. Put plainly: Antitrypanosomal activity against Trypanosoma brucei subsp. rhodesiense. It counts as functional, organism-based.
Data set [10] addresses Human immunodeficiency virus type 1 reverse transcriptase (Human immunodeficiency virus 1) (UniProt Q72547). Put plainly: Inhibition of HIV1 reverse transcriptase assessed as enzyme residual activity at 0.12 mM. The method in brief:
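Nonradioactive ELISA-based reverse transcriptase assay. Reaction mixture held 1 ng recombinant HIV-1-RT. Samples were dissolved in 10% DMSO/lysis buffer. Read-out was residual enzyme activity.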

Data set [11] deals with Hepatovirus A. Put plainly: Antiviral activity against HAV cytHB1.1 in FRhK4 cells assessed as effect on cytopathogenic effect at 0.038 ug/mL after 21 days by immunofluorescence analysis. It counts as functional, organism-based. An outline of the steps:
(§3)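 FRhK-4 cells in 96-well plates were used. For line 5, cells were inoculated with 2 × 10^7 TCID50/ml HAVcytHB1.1. For line 4, cells were persistently infected with HAV/7. Morphology (cytopathogenicity) was checked microscopically over 21 days, and HAV antigen was detected by immunofluorescence after 21 days.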
On the technique in general: Cytopathic effects are the visible damage that an infection or toxin causes in cultured cells.

In data set [12] the test system is Hepatovirus A. Put plainly: Antiviral activity against HAV 7 in FRhK4 cells assessed as effect on cytopathogenic effect at 0.038 ug/mL after 21 days by immunofluorescence analysis. It counts as functional, organism-based. The method in brief: as §3

Values after ≈ are worked out from the molar mass of the structure shown. Active and inactive are the calls of the source. No cut-off for these calls is given here.

Chain of Tyrosine-protein kinase Lck (Homo sapiens) (P06239 2-509 limits assumed): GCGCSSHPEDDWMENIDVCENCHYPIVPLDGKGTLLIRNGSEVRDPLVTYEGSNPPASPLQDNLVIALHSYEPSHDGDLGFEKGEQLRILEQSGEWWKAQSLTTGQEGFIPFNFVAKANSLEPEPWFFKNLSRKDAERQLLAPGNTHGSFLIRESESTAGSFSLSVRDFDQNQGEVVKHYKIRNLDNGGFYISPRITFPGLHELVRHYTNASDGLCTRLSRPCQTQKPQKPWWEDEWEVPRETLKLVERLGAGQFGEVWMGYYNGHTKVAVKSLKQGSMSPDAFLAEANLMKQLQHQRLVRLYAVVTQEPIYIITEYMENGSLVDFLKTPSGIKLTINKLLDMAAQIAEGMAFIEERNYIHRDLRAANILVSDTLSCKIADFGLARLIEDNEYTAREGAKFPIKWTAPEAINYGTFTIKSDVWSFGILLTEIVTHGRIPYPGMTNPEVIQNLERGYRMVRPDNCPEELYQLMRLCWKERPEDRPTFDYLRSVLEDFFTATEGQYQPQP

For `CC(=O)CC1(O)c2ccccc2-[n+]2ccc3c([nH]c4ccccc43)c21.[Cl-]` (configuration not stated) [HOMOFASCAPLYSIN A], the results for the zone of inhibition at 50 µg/disc in the data set on Priestia megaterium and with Escherichia coli were 11 mm and 9 mm, respectively. Moreover, the Activity in [1] came to 8%; in data set [2] it was 44%. Besides, the values for the 50% inhibitory concentration (IC50) with Plasmodium falciparum [3] and in the data set on Plasmodium falciparum [5] were 0.024 µg/mL and 0.014 µg/mL, respectively. The values for the MCC in [4] and in data set [6] were 1.1 µg/mL and 30 µg/mL, respectively.
For `C[C@@H]1CC[C@H]2[C@@H](C)C(=O)O[C@@H]3O[C@@]4(C)CC[C@@H]1[C@]32OO4` [ARTEMISININ], the IC50 (usually the point on the concentration scale where inhibition reaches its midpoint) stood at 0.002 µg/mL (≈ 7.08 nM) in the data set with Plasmodium falciparum [3] and 0.001 µg/mL (≈ 3.54 nM) with Plasmodium falciparum [5].
In data set [7], `CC1=C(CC/C(C)=C/CC/C(C)=C/CCC2=CCOC2=O)C(C)(C)CCC1=O` returned an Activity of 45%.
For the compound `CC1=C(CC/C(C)=C/CC/C(C)=C/CCC2=CCOC2=O)C(C)(C)CCC1`, the zone of inhibition at 50 µg/disc in the data set on Microbotryum violaceum amounted to 2 mm.
With `O=C1c2ccccc2-[n+]2ccc3c([nH]c4ccccc43)c21.[Cl-]` [FASCAPLYSIN CHLORIDE], the figures for the zone of inhibition at 50 µg/disc in the data set on Priestia megaterium and in the data set on Escherichia coli were 10 mm and 6 mm, respectively. Moreover, the Activity in [8] and in data set [10] was 10% each time. The IC50 in data set [9] is 630 nM; with Plasmodium falciparum [3], 0.034 µg/mL; in the data set with Plasmodium falciparum [5], 0.05 µg/mL. In addition, the outcome with Hepatovirus A [11] and in the data set with Hepatovirus A [12] was Active. The MCC in data set [4] came out at 2.5 µg/mL.
